# Test results taken from PMC10725268 (CPT: Pharmacometrics & Systems Pharmacology, 2023).
# Where a SMILES comes first, the peptide text is derived from it. Bridges are numbered along the chain shown (N, C = ends). [ ]: non-standard residue; d: D form. The star is where a group is joined. Heptanoyl(6-Me) = CC(C)CCCCC(=O)*; X1 = CC[C@H](C)CCCCC(=O)*; Dab = NCC[C@H](N)C(=O)O
# Legend:
# patients receiving PMB = details: cited from earlier work
# [1] = Steady-state plasma concentrations of PMB; format: in vivo; details: human, iv
# Procedure, shortened: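 Blood drawn after ≥48 h of dosing; peak taken immediately after infusion end. Samples centrifuged 885 g, 10 min; supernatant stored −80°C. PMB1 and PMB2 measured by UPLC-MS/MS on a C18 column (2.6 μm, 3.0 × 50 mm), 40°C, 0.3 ml/min. Gradient: 0.1% formic acid in water versus acetonitrile. Total PMB is the sum of PMB1 and PMB2.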
# critically ill patients [2] = test: Clinical outcome during intravenous PMB treatment; format: in vivo, human
# Procedure, shortened: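 Single-centre ICU cohort, August 2020–July 2022: adults on intravenous PMB for ≥2 days with MDR Gram-negative infection. Excluded: baseline creatinine >1.5 mg/dl, prior renal replacement, or a changed maintenance dose. Prognosis and adverse events were taken from hospital records. AKI and non-AKI groups were compared by chi-square or Fisher's exact test.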
# critically ill patients [3] = format: in vivo, human
# Procedure, shortened: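 Intravenous dosing: 2.5 mg/kg loading dose (not all patients), then 2.5–3 mg/kg/day in two divided doses. After ≥48 h, mid-interval plasma concentration was sampled 6 h post-dose. Variables with p < 0.05 in univariate logistic regression entered forward-stepwise multivariate regression, with fit checked by Hosmer–Lemeshow. ROC cutoff was taken at the maximum Youden index. AKI probability came from a logistic equation on C1/2t.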
# [4] = Estimation of PMB AUC0-24 from timed steady-state plasma concentrations; format: in vivo, human; details: mean ± SD; for AUC(0-t): human, iv, AUC0–24, trapezoidal area
# critically ill patients [5] = test: PMB-induced acute kidney injury; format: in vivo, human
# Procedure, shortened: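 ICU adults (>18 years) with MDR Gram-negative infection, given intravenous PMB (sulfate) for ≥2 days with plasma monitoring. Excluded: baseline serum creatinine >1.5 mg/dl or prior renal replacement. AKI (KDIGO) was a serum creatinine rise ≥0.3 mg/dl within 48 h, >1.5-fold within 7 days, or urine output <0.5 ml/kg/h for >6 h.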
# [6] = one-compartment model, AKI (n = 30)
# [7] = one-compartment model, Non-AKI (n = 25)
# [8] = one-compartment model, Overall (n = 55)
smiles,measurement,setting,value
"CC[C@H](C)CCCCC(=O)N[C@@H](CCN)C(=O)N[C@H](C(=O)N[C@@H](CCN)C(=O)N[C@H]1CCNC(=O)[C@H]([C@@H](C)O)NC(=O)[C@H](CCN)NC(=O)[C@H](CCN)NC(=O)[C@H](CC(C)C)NC(=O)[C@@H](Cc2ccccc2)NC(=O)[C@H](CCN)NC1=O)[C@@H](C)O [PMB1, polymyxin B1] (X1-[Dab]T[Dab][Dab][Dab][dF]L[Dab][Dab]T; lactam 4-C)",peak concentration above which the probability of AKI would be >50%,patients receiving PMB; ref 17 (Deng et al.),> 5.23 µg/mL
"CC(C)CCCCC(=O)N[C@@H](CCN)C(=O)N[C@H](C(=O)N[C@@H](CCN)C(=O)N[C@H]1CCNC(=O)[C@H]([C@@H](C)O)NC(=O)[C@H](CCN)NC(=O)[C@H](CCN)NC(=O)[C@H](CC(C)C)NC(=O)[C@@H](Cc2ccccc2)NC(=O)[C@H](CCN)NC1=O)[C@@H](C)O [PMB2, polymyxin B2] ({Heptanoyl(6-Me)}-[Dab]T[Dab][Dab][Dab][dF]L[Dab][Dab]T; lactam 4-C)",Cmax,[1],1000 ng/mL
"CC[C@H](C)CCCCC(=O)N[C@@H](CCN)C(=O)N[C@H](C(=O)N[C@@H](CCN)C(=O)N[C@H]1CCNC(=O)[C@H]([C@@H](C)O)NC(=O)[C@H](CCN)NC(=O)[C@H](CCN)NC(=O)[C@H](CC(C)C)NC(=O)[C@@H](Cc2ccccc2)NC(=O)[C@H](CCN)NC1=O)[C@@H](C)O [PMB, polymyxin B] (X1-[Dab]T[Dab][Dab][Dab][dF]L[Dab][Dab]T; lactam 4-C)",30-day mortality rate,critically ill patients [2]; AKI group,46.7%
same,30-day mortality rate,critically ill patients [2]; non-AKI group,20%
same,optimal cutoff value of C1/2t for predicting PMB-induced AKI,"critically ill patients [3]; ROC curve, Youden index, p = 0.002, 66.7% sensitivity, 72% specificity",3.47 µg/mL
same,C1/2t at which the probability of AKI was >50%,"critically ill patients [3]; univariate logistic regression, Equation 5",≥ 3.24 mg/L
same,AUC(0-t),"[4]; based on Cmin(B) and Cmax(B), AKI (n = 30)",128 ± 36.2 µg·h/mL
same,AUC(0-t),"[4]; based on Cmin(B) and Cmax(B), Non-AKI (n = 25)",102 ± 30.9 µg·h/mL
same,AUC(0-t),"[4]; based on Cmin(B) and Cmax(B), Overall (n = 55)",116 ± 36 µg·h/mL
same,AUC(0-t),"[4]; based on Cmin(B), C1/2t(B), and Cmax(B), AKI (n = 30)",110 ± 31.3 µg·h/mL
same,AUC(0-t),"[4]; based on Cmin(B), C1/2t(B), and Cmax(B), Non-AKI (n = 25)",85.4 ± 24.4 µg·h/mL
same,AUC(0-t),"[4]; based on Cmin(B), C1/2t(B), and Cmax(B), Overall (n = 55)",99.1 ± 30.8 µg·h/mL
same,"AUC0–24, first-order pharmacokinetic equation, based on C1/2t(B) and Cmax(B) (AUC1/2t,max)",[4]; [6],103.7 ± 31.2 µg·h/mL
same,"AUC0–24, first-order pharmacokinetic equation, based on Cmin(B) and C1/2t(B)",[4]; [6],100.7 ± 34.8 µg·h/mL
same,"AUC0–24, first-order pharmacokinetic equation, based on Cmin(B) and Cmax(B)",[4]; [6],115.7 ± 35.1 µg·h/mL
same,"AUC0–24, first-order pharmacokinetic equation, based on Cmin(B) and C1/2t(B)",[4]; [7],72.8 ± 21.2 µg·h/mL
same,"AUC0–24, first-order pharmacokinetic equation, based on Cmin(B) and Cmax(B)",[4]; [7],90.2 ± 28.4 µg·h/mL
same,"AUC0–24, first-order pharmacokinetic equation, based on Cmin(B) and C1/2t(B)",[4]; [8],88.1 ± 32.3 µg·h/mL
same,"AUC0–24, first-order pharmacokinetic equation, based on Cmin(B) and Cmax(B)",[4]; [8],104.1 ± 34.4 µg·h/mL
same,trough concentration limit suggested to reduce the risk of AKI,patients receiving PMB; ref 16 (Han et al.),< 3.13 mg/L
same,nephrotoxicity compared with colistin,patients receiving PMB; systematic review and meta-analysis,lower nephrotoxicity than colistin
same,overall AKI incidence,"critically ill patients [5]; 30 of 55 patients on intravenous PMB, KDIGO definition",54.5%
same,patients who developed AKI on Day 3,critically ill patients [5]; after PMB administration,13.3%
same,patients who developed AKI within 7 days,critically ill patients [5]; share of the AKI group (n = 30),46.7%
